In the library only some 1.4% were active in any assay of this set; here they are far more common.
HTR5A ag ctr: counter-screen for OPRM1-OPRD1 agonists: human HTR5A agonism; P47898; HTR5A agonist assay, luminescence, cell-based; activation, % at 9.3 µM; 0.61% of 340,000 active; in the data active = activation mostly above about 9.5%, no sharp cut-off; inactive = mostly below about 7.6%;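 also: 0% = cells with vehicle only and 100% = reference agonist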
OPRM1-OPRD1 ag: OPRM1-OPRD1 heterodimerization agonism; P35372+P41143; cells, luminescence; activation, % at 9.3 µM; 0.3% of 340,000 active; AID 504326; in the data active = activation above about 18%;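 also: 0% = vehicle-treated cells and 100% = reference agonist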
Target sequence (P35372 whole entry, looked up): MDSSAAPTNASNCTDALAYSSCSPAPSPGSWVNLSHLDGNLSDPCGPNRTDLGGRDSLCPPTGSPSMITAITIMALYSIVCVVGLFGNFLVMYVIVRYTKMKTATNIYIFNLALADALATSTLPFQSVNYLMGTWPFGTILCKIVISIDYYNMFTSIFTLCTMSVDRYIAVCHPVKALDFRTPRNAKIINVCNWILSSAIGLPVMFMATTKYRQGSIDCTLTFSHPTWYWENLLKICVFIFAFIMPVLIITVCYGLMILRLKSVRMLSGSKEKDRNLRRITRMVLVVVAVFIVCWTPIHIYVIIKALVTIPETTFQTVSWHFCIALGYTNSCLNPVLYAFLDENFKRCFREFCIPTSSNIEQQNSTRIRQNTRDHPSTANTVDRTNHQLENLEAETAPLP
Target sequence (P41143 whole entry, looked up): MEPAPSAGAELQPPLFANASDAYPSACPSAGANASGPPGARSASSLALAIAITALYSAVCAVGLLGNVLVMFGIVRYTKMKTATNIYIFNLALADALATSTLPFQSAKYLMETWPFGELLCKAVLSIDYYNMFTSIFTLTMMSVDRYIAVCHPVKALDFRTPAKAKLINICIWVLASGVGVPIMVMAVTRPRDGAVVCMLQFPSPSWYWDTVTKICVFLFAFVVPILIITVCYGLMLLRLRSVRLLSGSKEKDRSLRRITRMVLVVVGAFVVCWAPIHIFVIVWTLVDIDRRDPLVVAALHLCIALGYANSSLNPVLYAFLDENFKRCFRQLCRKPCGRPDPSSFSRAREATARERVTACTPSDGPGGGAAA
DAGLB inh: blocks human DAGLB lipase activity; HEK293T DAGLB membrane lysate, EnzChek fluorogenic substrate; inhibition, % at 5.17 µM; 0.059% of 340,000 active; AID 504411; in the data active = inhibition above about 34%;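 also: 0% = enzyme with vehicle and 100% = wells lacking enzyme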
Arr AP2 block: blocks beta-arrestin peptide binding to AP2 adaptin. 0.31% of 340,000 active. AID 504490. FITC-arrestin peptide / GST-AP2 beads, flow cytometry; AP2 beta2 appendage carries R879A mutation. inhibition, % at 10 µM;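 active = inhibition above a set limit, near 3 SD of compounds lacking own fluorescence, cut at about 54% in these data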;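 also: plate controls were DMSO wells for no effect and 5 µM unlabelled arrestin peptide for full effect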
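Material – AP2 appendage R879A on GSH beads · Buffer or medium – PBS with 0.05% Tween 20 and 0.1% BSA · Probe or stimulus – fluorescein-tagged arrestin peptide at 50 nM final · Incubation – compound with beads 12 min RT, then probe 1 h RT · Detection – high-throughput flow cytometry of beads, ex 488, em 535 nm · Evaluation – percent response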
OPRM1-OPRD1 inv: inverse agonists of human mu-delta opioid receptor heterodimerization | cell-based MOR-DOR heterodimer luminescence, inverse agonism | inhibition, % at 9.3 µM | 0.21% of 340,000 active | AID 504357; in the data active = inhibition above about 22%, passing the limit was not always enough;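 also: 0% = cells with DMSO and 100% = wells without cells with DMSO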
HTR5A inv ctr: counter-screen for OPRM1-OPRD1 inverse agonists: human HTR5A inverse agonism; P47898; HTR5A cell line, luminescence; inhibition, % at 9.3 µM; 0.083% of 340,000 active; AID 504634; in the data active = inhibition mostly above about 23%, no sharp cut-off; inactive = mostly below about 18%;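 also: 0% = cells with DMSO and 100% = no-cell wells with DMSO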
Arr-AP2 CP1: human beta-arrestin and AP2 interaction inhibition, cherry pick; shares compounds with Arr AP2 block; GST-AP2 beads, FITC arrestin peptide binding, flow cytometry; GST-fused beta2-adaptin appendage, R879A mutant; inhibition, % at 10 µM; 2% of 1,300 active;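 active = inhibition above a set limit, roughly 3 SD of non-fluorescent compound noise, cut at about 38% in these data; inactive = inhibition at or below that limit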;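 also: loss of bead fluorescence from 50 nM FITC arrestin peptide bound to appendage; 0% = negative control wells and 100% = excess unlabelled arrestin peptide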
GST GSH counter: GST-GSH bead binding interference, counter-screen; 2% of 1,300 active; inhibition, % at 10 µM; GST-fluorescein binding to GSH beads, fluorescence; shares compounds with Arr AP2 block;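 active = inhibition above 50%, about 3 SD of the inhibition seen with non-fluorescent compounds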;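 also: fluorescein maleimide labelled GST captured on 4 micron glutathione beads; higher means more loss of bead fluorescence from quenching or blocked binding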
* marks the source's active call; other numbers are inactive results; x = no result shown.

SMILES	HTR5A ag ctr	OPRM1-OPRD1 ag	DAGLB inh	Arr AP2 block	OPRM1-OPRD1 inv	HTR5A inv ctr	Arr-AP2 CP1	GST GSH counter
CCOc1cc(N2CCOCC2)c(OCC)cc1NC(=O)COC(=O)c1c(C)noc1C	x	x	0	x	x	x	x	x
CCc1nnc(NC(=O)c2ccc(OC)cc2OC)s1	-6	2	4	3	-11	15	x	x
C[C@H]1CN([C@@H](C)CO)C(=O)c2cc(Br)cnc2O[C@H]1CN(C)S(=O)(=O)c1ccccc1F	x	x	-2	x	x	x	x	x
COc1ccc(OC)c2c1C(=O)C(Cl)=C(Cl)C2=O	0	11	-3	87*	-56	-4	72*	28
C[C@@H]1CCCCO[C@@H](CN(C)S(=O)(=O)c2ccc(Cl)cc2)[C@@H](C)CN([C@H](C)CO)C(=O)c2cc(N(C)C)ccc2O1	x	x	-1	x	x	x	x	x
CCN(CC)S(=O)(=O)c1cccc(C(=O)N/N=C/c2cccc(O)c2O)c1	6	1	6	49	-3	-23	x	x
CC(=O)N(C)c1ccc(NC(=O)c2ccc([N+](=O)[O-])cc2Cl)cc1	-1	2	3	69*	-8	-36	3	-4
CN(c1ccccc1)c1nc(N)c(C#N)c(CC#N)c1C#N	-8	-2	-2	62*	9	19	-11	-3
COc1ccc(C2=NN(CN3C(=O)C(=O)c4ccccc43)C(c3ccc(Br)cc3)C2)cc1 (stereo unspecified)	-3	-4	-2	8	21	-9	x	x
Cc1cc(NC(=O)c2ccccc2)n(-c2nc3ccccc3[nH]2)n1	-1	-2	-3	17	8	2	-3	-1
Cc1occc1C(=O)N/N=C/C1=C(N2CCOCC2)C(=C\c2ccc(Cl)cc2Cl)/CC1	0	-1	0	98*	7	6	3	2
COc1ccc2cc(C(=O)Nc3ccc(F)cc3)sc(=O)c2c1OC	2	3	2	99*	-18	-23	-1	-3
CC(C)C[C@H]1CNC(=S)N1CC1CCCN1C[C@H](CC(C)C)N1C[C@H](CC(C)C)N(CCc2ccccc2)C1=S (stereo partly specified)	1	-2	-5	0	9	-4	x	x
Cc1cc(C)cc(NC(=O)Cn2c(=O)oc3cc(S(=O)(=O)N4CC(C)CC(C)C4)ccc32)c1 (stereo unspecified)	-2	6	-2	97*	-35	4	-3	-8
COc1ccc(-c2cn3c(C)c(C(=O)Nc4ccncc4)sc3n2)cc1	3	1	-3	1	-6	-24	x	x
C=CCn1c(-c2ccc(OC)cc2)nc2ccccc21	-6	-2	1	98*	13	17	-12	2
C[C@@H](NC(=O)Cn1cnc2c(OCc3ccccc3)ncnc21)c1cccc2ccccc12	x	x	-2	5	x	x	x	x
O=C(OCc1ccc(F)cc1)c1ccc2c(c1)-c1ccccc1C2=O	-4	2	-4	94*	-9	9	0	-3
CCOC(=O)c1ccc2c(c1)n(CC)c(/C=C/N(C)c1ccccc1)[n+]2CC	2	0	-2	-5	0	-10	x	x
Cc1cc(NC(=O)c2cccs2)n(-c2nc3ccccc3[nH]2)n1	-6	-3	-9	76*	14	-10	-7	3
C[C@@H](NCCCn1cnc2c(OCc3ccccc3)ncnc21)c1cccc2ccccc12	-4	11	1	62*	-50	14	1	-4
CC(=O)Nc1ccc(S(=O)(=O)NC(C(=O)O)C(C)O)cc1 (stereo unspecified)	-3	-4	-2	54*	22	9	-19	-12
COc1ccc(S(=O)(=O)N2CCN(CC(=O)NC(C)c3cccs3)CC2)cc1 (stereo unspecified)	x	x	0	x	x	x	x	x
O=C(CCNC(=O)N1CC(=O)Nc2ccccc21)NCc1ccc(Cl)cc1	x	x	1	x	x	x	x	x
N#Cc1ccc(CSc2ccccn2)c(Cl)c1	-2	1	-4	63*	-3	6	-6	-7
SMILES	HTR5A ag ctr	OPRM1-OPRD1 ag	DAGLB inh	Arr AP2 block	OPRM1-OPRD1 inv	HTR5A inv ctr	Arr-AP2 CP1	GST GSH counter
COc1cc(NC(=O)COc2ccccc2)c(OC)cc1NC(C)=O	2	0	2	60*	2	-22	-1	-10
COc1cc2c(cc1OC)C(=O)CCS2	-2	-1	-4	75*	6	7	12	-4
COc1ccc(CC(=O)N(C)Cc2ccc(Cl)cc2)cc1S(=O)(=O)N1CCOCC1	-3	1	0	64*	-4	9	16	0
CC(NS(=O)(=O)c1cc2c3c(c1)CCN3C(=O)CC2)c1ccccc1 (stereo unspecified)	x	x	-2	x	x	x	x	x
COc1cc(OC)cc(C(=O)OCC(=O)NC2CCCCCCC2)c1	x	x	-5	x	x	x	x	x
Cc1cc(C)cc(NC(=O)Nc2cnccn2)c1	-4	-2	0	8	11	13	-7	0
CC(C)CNC(=O)c1cc(S(=O)(=O)N2CCOCC2)ccc1N1CCCC1	7	-1	3	55*	5	29	9	-6
CC(C)(C)c1cc(C(=O)Nc2cccnc2)cc(C(=O)Nc2cccnc2)c1	-4	-3	-8	61*	14	16	4	0
CCOCCCNS(=O)(=O)c1ccc(NC(=O)c2ccc(OC)c([N+](=O)[O-])c2)cc1	2	0	4	56*	-3	-4	10	7
Cc1cccc(/C=C/c2onc(C)c2S(=O)(=O)N2CCC(C(=O)N3CCCCC3)CC2)c1	0	-2	-52	55*	9	-15	5	-1
CC(C)C(C(=O)OCC(=O)c1cccc([N+](=O)[O-])c1)N1C(=O)[C@@H]2[C@H]3CC[C@H](C3)[C@@H]2C1=O (stereo partly specified)	4	-3	1	-1	17	-9	x	x
CC1CC(C)CN(C(=O)COC(=O)c2nccnc2N)C1 (stereo unspecified)	-5	-2	0	63*	6	-7	14	1
Cn1c(N)c(C(=O)COC(=O)c2ccc(Br)o2)c(=O)n(C)c1=O	3	1	3	13	-5	5	1	0
COCCCN(C(=O)CSCC(=O)Nc1ccc(C)cc1)c1c(N)n(Cc2ccccc2)c(=O)[nH]c1=O	1	-3	1	-11	12	7	x	x
Cc1cc(NS(=O)(=O)c2ccccc2)c([N+](=O)[O-])cc1C	-3	0	1	62*	2	10	13	-7
COc1ccc(NC(=O)/C(=C/c2cccnc2)NC(=O)c2cccs2)cc1	-2	-1	2	66*	8	7	-8	0
CCOc1ccccc1NC(=O)c1ccc(F)c(S(=O)(=O)N2CCC3(CC2)OCCO3)c1	4	-1	-3	61*	4	11	-21	-6
CCNC(=O)NC(=O)COC(=O)C1CSC2(C)CCC(=O)N12 (stereo unspecified)	2	3	1	2	-17	-4	x	x

Bioassay records deposited in PubChem BioAssay by several laboratories.
